pIC50: −log10 of the molar value.
What was measured:
Plasmodium falciparum = assay: Growth inhibition of CQ-sensitive GFP-fused Plasmodium falciparum D10 after 90 hrs by ethidium bromide staining based flow cytometry; format: functional, organism-based; details: D10, 90 h
How it was run: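 Parasites cultured in human O+ erythrocytes in RPMI-HEPES pH 7.4 with hypoxanthine, NaHCO3, gentamicin and 0.5% Albumax II under 1% O2/4% CO2 at 37 °C. Synchronised to rings with heparin plus sorbitol. Set up at 1% parasitaemia and 1% haematocrit with 10x compound added. Cultured 90 h to next-cycle trophozoites. Stained with 10 µg/mL ethidium bromide for 1 h, washed, parasitaemia counted by flow cytometry with GFP gating.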

Pseudomonas aeruginosa [1] = assay: Antibacterial activity against Pseudomonas aeruginosa ATCC 27853 after 18 hrs by broth microdilution method; format: functional; details: ATCC 27853, 18 h
How it was run: (§1)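 Broth microdilution per CLSI in cation-adjusted Mueller-Hinton broth. 100 µL inoculum (~10^6 cfu/mL in CaMHB) mixed with 100 µL CaMHB containing compound, 0 to 128 µM. Incubated 18 h at 37 °C. MIC taken as the lowest concentration with no visible growth. Polymyxin B served as positive control. Isolates were stored at -80 °C in tryptone soy broth with 20% glycerol.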

Pseudomonas aeruginosa [2] = assay: Antibacterial activity against Pseudomonas aeruginosa isolate 912 after 18 hrs by broth microdilution method; format: functional; details: isolate 912, 18 h; how it was run: as §1
Pseudomonas aeruginosa [3] = assay: Antibacterial activity against Pseudomonas aeruginosa isolate 19147nm after 18 hrs by broth microdilution method; format: functional; how it was run: as §1
Pseudomonas aeruginosa [4] = assay: Antibacterial activity against Pseudomonas aeruginosa isolate M146201 after 18 hrs by broth microdilution method; format: functional; details: isolate M146201, 18 h; how it was run: as §1
Acinetobacter baumannii [5] = assay: Antibacterial activity against Acinetobacter baumannii ATCC 19606 after 18 hrs by broth microdilution method; format: functional; details: ATCC 19606 = CIP 70.34 = JCM 6841, 18 h; how it was run: as §1
Acinetobacter baumannii [6] = assay: Antibacterial activity against Acinetobacter baumannii ATCC 17978 after 18 hrs by broth microdilution method; format: functional; details: ATCC 17978, 18 h; how it was run: as §1
Acinetobacter baumannii [7] = assay: Antibacterial activity against Acinetobacter baumannii ATCC 19606 col10 after 18 hrs by broth microdilution method; format: functional; details: ATCC 19606 = CIP 70.34 = JCM 6841 col10, 18 h; how it was run: as §1
Acinetobacter baumannii [8] = assay: Antibacterial activity against Acinetobacter baumannii isolate 07AC-336 after 18 hrs by broth microdilution method; format: functional; details: isolate 07AC-336, 18 h; how it was run: as §1
Acinetobacter baumannii [9] = assay: Antibacterial activity against Acinetobacter baumannii ATCC 17978 col10 after 18 hrs by broth microdilution method; format: functional; details: ATCC 17978 col10, 18 h; how it was run: as §1
Klebsiella pneumoniae [10] = assay: Antibacterial activity against Klebsiella pneumoniae isolate M320445 after 18 hrs by broth microdilution method; format: functional; details: isolate M320445, 18 h; how it was run: as §1
Klebsiella pneumoniae [11] = assay: Antibacterial activity against Klebsiella pneumoniae isolate 1 after 18 hrs by broth microdilution method; format: functional; details: isolate 1, 18 h; how it was run: as §1
Klebsiella pneumoniae [12] = assay: Antibacterial activity against Klebsiella pneumoniae isolate 248-33-D after 18 hrs by broth microdilution method; format: functional; how it was run: as §1
Escherichia coli [13] = assay: Antibacterial activity against Escherichia coli N2381 after 18 hrs by broth microdilution method; format: functional; details: N2381, 18 h; how it was run: as §1
Escherichia coli [14] = assay: Antibacterial activity against Escherichia coli N11281 after 18 hrs by broth microdilution method; format: functional; details: N11281, 18 h; how it was run: as §1
[15] = Selectivity index, ratio of CC50 for human HepG2 cells in presence of 1% FBS to MIC for Pseudomonas aeruginosa isolate 912; format: toxicity; details: read-out: Selectivity Index
How it was run: (§2)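 Selectivity index is CC50 (1% FBS) divided by MIC. […] They then got compound at 300 to 0.14 µM (3-fold steps) for 24 h at 37 °C, 5% CO2. Resazurin (10 µM, 2 h) was read at ex/em 560/590 in duplicate wells. For MIC, CLSI broth microdilution was run in CaMHB with ~10^6 cfu/mL inoculum and 0–128 µM compound.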

[16] = Selectivity index, ratio of CC50 for human HepG2 cells in presence of 1% FBS to MIC for Pseudomonas aeruginosa isolate 18878B klon 1; format: toxicity; details: read-out: Selectivity Index; how it was run: as §2
[17] = Selectivity index, ratio of CC50 for human HepG2 cells in presence of 1% FBS to MIC for Pseudomonas aeruginosa isolate M146201; format: toxicity; details: read-out: Selectivity Index; how it was run: as §2
[18] = Selectivity index, ratio of CC50 for human HepG2 cells in presence of 1% FBS to MIC for Acinetobacter baumannii ATCC 19606; format: toxicity; details: read-out: Selectivity Index
[19] = Selectivity index, ratio of CC50 for human HepG2 cells in presence of 1% FBS to MIC for Acinetobacter baumannii ATCC 19606 col10; format: toxicity; details: read-out: Selectivity Index
[20] = Selectivity index, ratio of CC50 for human HepG2 cells in presence of 1% FBS to MIC for Acinetobacter baumannii isolate 07AC-336; format: toxicity; details: read-out: Selectivity Index
[21] = Selectivity index, ratio of CC50 for human HepG2 cells in presence of 1% FBS to MIC for Klebsiella pneumoniae ATCC 13883; format: toxicity; details: read-out: Selectivity Index
[22] = Selectivity index, ratio of CC50 for human HepG2 cells in presence of 1% FBS to MIC for Klebsiella pneumoniae isolate 1; format: toxicity; details: read-out: Selectivity Index
[23] = Selectivity index, ratio of CC50 for human HepG2 cells in presence of 1% FBS to MIC for methicillin-resistant Staphylococcus aureus ATCC 43300; format: toxicity; details: read-out: Selectivity Index; how it was run: as §2
[24] = Selectivity index, ratio of CC50 for human HepG2 cells in presence of 1% FBS to MIC for Klebsiella pneumoniae isolate 248-33-D; format: toxicity; details: read-out: Selectivity Index
[25] = Selectivity index, ratio of CC50 for human HepG2 cells in presence of 1% FBS to MIC for vancomycin-resistant Staphylococcus aureus ATCC 700699; format: toxicity; details: read-out: Selectivity Index; how it was run: as §2
[26] = system: Mycobacterium tuberculosis; assay: Antimycobacterial activity against Mycobacterium tuberculosis H37Rv ATCC 25618 after 7 days by resazurin dye based assay; format: functional; details: H37Rv ATCC 25618, 168 h
How it was run: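 H37Rv grown at 37 °C in 7H9 with 10% ADC, 0.5% glycerol and 0.02% tyloxapol. Compounds serially diluted in water, 0 to 10 µM, in triplicate. Culture adjusted to OD600 0.001 and incubated 7 days at 37 °C. Resazurin (0.05% w/v) added for 4-24 h and fluorescence read at 590 nm. MIC is the lowest concentration giving complete growth inhibition versus untreated. Rifampicin served as control.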

[27] = Selectivity index, ratio of CC50 for human HepG2 cells in presence of 1% FBS to MIC for Mycobacterium tuberculosis H37Rv ATCC 25618; format: toxicity; details: read-out: Selectivity Index
[28] = Selectivity index, ratio of CC50 for human HepG2 cells in presence of 1% FBS to IC50 for CQ-sensitive GFP-fused Plasmodium falciparum D10; format: toxicity; details: read-out: Ratio IC50
[29] = Cytotoxicity against human HepG2 cells after 24 hrs in presence of 1% FBS by resazurin dye based assay; format: cell-based
How it was run: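 HepG2 cells seeded at 4000/well in DMEM with 1% FBS and allowed to attach for 24 h at 37 °C, 5% CO2. Compounds added from 300 to 0.14 µM in 3-fold steps and incubated 24 h. 10 µM resazurin added for 2 h, fluorescence read at ex/em 560/590. Percent viability computed relative to untreated and negative controls, duplicate wells.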

Compound | pIC50 (Plasmodium falciparum) | MIC (Pseudomonas aeruginosa [1]) [µM] | MIC (Pseudomonas aeruginosa [2]) [µM] | MIC (Pseudomonas aeruginosa [3]) [µM] | MIC (Pseudomonas aeruginosa [4]) [µM] | MIC (Acinetobacter baumannii [5]) [µM] | MIC (Acinetobacter baumannii [6]) [µM] | MIC (Acinetobacter baumannii [7]) [µM] | MIC (Acinetobacter baumannii [8]) [µM] | MIC (Acinetobacter baumannii [9]) [µM] | MIC (Klebsiella pneumoniae [10]) [µM] | MIC (Klebsiella pneumoniae [11]) [µM] | MIC (Klebsiella pneumoniae [12]) [µM] | MIC (Escherichia coli [13]) [µM] | MIC (Escherichia coli [14]) [µM] | selectivity ratio [15] | selectivity ratio [16] | selectivity ratio [17] | selectivity ratio [18] | selectivity ratio [19] | further results
Clc1ccc2c(c1)-c1ccccc1[I+]2 | 7.10 | 8.7 | 4.3 | 4.3 | 4.3 | 4.3 | 2.2 | 2.2 | 8.7 | 0.5 | 35 | 35 | 17 | 17 | 17 | 3.7 | 7.5 | 3.7 | 3.7 | 7.5 | selectivity ratio [20]: 1.9; selectivity ratio [21]: 1.9; selectivity ratio [22]: 0.47; selectivity ratio [23]: 7.5; selectivity ratio [24]: 0.93; selectivity ratio [25]: 3.7; MIC [26]: 0.54 µM; selectivity ratio [27]: 30; selectivity ratio [28]: 194; CC50 at 24 h [29]: 16100 nM
COc1ccc2c(c1)-c1ccccc1[I+]2 | 7.00 | > 70 | 8.7 | 18 | 70 | 35 | 18 | 8.7 | 70 | 4.4 | 70 | > 70 | > 70 | > 70 | > 70 | 2.3 | 0.58 | 0.29 | 0.58 | 2.3 | selectivity ratio [20]: 0.29; selectivity ratio [21]: 0.29; selectivity ratio [22]: > 0.29; selectivity ratio [23]: 1.5; selectivity ratio [24]: > 0.29; selectivity ratio [25]: 0.58; MIC [26]: 1.1 µM; selectivity ratio [27]: 19; selectivity ratio [28]: 213; CC50 at 24 h [29]: 20200 nM
Cc1ccc2c(c1)-c1ccccc1[I+]2 | 7.10 | > 73 | 9 | 9 | 36 | 18 | 9 | 9 | 18 | 1.1 | 72 | > 72 | 72 | 72 | 72 | 4.2 | 4.2 | 1 | 2.2 | 4.2 | selectivity ratio [20]: 2.2; selectivity ratio [21]: 0.52; selectivity ratio [22]: > 0.52; selectivity ratio [23]: 4.2; selectivity ratio [24]: 0.52; selectivity ratio [25]: 2.2; MIC [26]: 0.57 µM; selectivity ratio [27]: 66; selectivity ratio [28]: 500; CC50 at 24 h [29]: 37500 nM
Fc1ccc2c(c1)[I+]c1ccccc1-2 | 7.22 | 8.9 | 1.1 | 0.56 | 2.2 | 4.5 | 1.1 | 2.2 | 8.9 | 0.56 | 36 | 72 | 36 | 18 | 18 | 5.3 | 5.3 | 2.6 | 2.6 | 2.6 | selectivity ratio [20]: 0.66; selectivity ratio [21]: 0.16; selectivity ratio [22]: 0.08; selectivity ratio [23]: 2.6; selectivity ratio [24]: 0.16; selectivity ratio [25]: 0.66; MIC [26]: 0.29 µM; selectivity ratio [27]: 20; selectivity ratio [28]: 105; CC50 at 24 h [29]: 5900 nM

Reference: ChEMBL document CHEMBL4145448, “Broad activity of diphenyleneiodonium analogues against Mycobacterium tuberculosis, malaria parasites and bacterial pathogens” (Eur J Med Chem, 2018)
